FN deposit inh: fibronectin deposition inhibition. AH1F fibroblasts, Alexa488-fibronectin deposition fluorescence, overnight. inhibition, % at 12.6 µM. 0.086% of 350,000 active;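 active = mean inhibition across replicates of 30% or more, regardless of how many single replicates reach that level; inconclusive = mean under 30% yet at least half of replicates reach 30%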;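 note: positive control wells lacked labelled fibronectin entirely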
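Material: AH1F fibroblast monolayer depositing Alexa488-labelled fibronectin into matrix | Input: 10000 AH1F cells/well | Medium: DMEM plus 2% serum, read in PBS | Reagent: Alexa488-fibronectin, 24 nM final in well | Compound dosing: One dose per compound, pinned | Schedule: 1 h adhesion, overnight exposure | Measured by: Fluorescence at 485 nm excitation, 525 nm emission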
RAD52 inh: inhibitors of human RAD52 DNA annealing | P43351 | recombinant RAD52 DNA annealing, FRET fluorescence | inhibition, % at 18.7 µM | 0.46% of 360,000 active | AID 651710;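 active = every replicate showing at least 50% inhibition; inconclusive = mean inhibition at least 50% but not in every replicate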
NSD2 HMT inh: inhibitors of human histone methyltransferase NSD2 | NSD2 peptide methylation, AlphaScreen, 120 min | inhibition, % at 12.5 µM | O96028 | 0.54% of 310,000 active | AID 743445; in the data active = inhibition above about 50%
RAD54 inh: RAD54 (human) branch migration inhibition | 0.14% of 360,000 active | RAD54 Holliday junction branch migration, FAM/BHQ fluorescence | Q92698 | inhibition, % at 10.4 µM;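 active = mean normalized replicate activity at least 40 and at least half of replicates scoring 40 or more; inconclusive = only one of the two criteria met; inactive = mean below 40 and under half of replicates reaching 40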;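 note: 0% = median of neutral control wells and 100% = median of positive control wells; inhibitors cause a drop in the FAM fluorescence signal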
Target sequence (Q92698 whole entry, looked up): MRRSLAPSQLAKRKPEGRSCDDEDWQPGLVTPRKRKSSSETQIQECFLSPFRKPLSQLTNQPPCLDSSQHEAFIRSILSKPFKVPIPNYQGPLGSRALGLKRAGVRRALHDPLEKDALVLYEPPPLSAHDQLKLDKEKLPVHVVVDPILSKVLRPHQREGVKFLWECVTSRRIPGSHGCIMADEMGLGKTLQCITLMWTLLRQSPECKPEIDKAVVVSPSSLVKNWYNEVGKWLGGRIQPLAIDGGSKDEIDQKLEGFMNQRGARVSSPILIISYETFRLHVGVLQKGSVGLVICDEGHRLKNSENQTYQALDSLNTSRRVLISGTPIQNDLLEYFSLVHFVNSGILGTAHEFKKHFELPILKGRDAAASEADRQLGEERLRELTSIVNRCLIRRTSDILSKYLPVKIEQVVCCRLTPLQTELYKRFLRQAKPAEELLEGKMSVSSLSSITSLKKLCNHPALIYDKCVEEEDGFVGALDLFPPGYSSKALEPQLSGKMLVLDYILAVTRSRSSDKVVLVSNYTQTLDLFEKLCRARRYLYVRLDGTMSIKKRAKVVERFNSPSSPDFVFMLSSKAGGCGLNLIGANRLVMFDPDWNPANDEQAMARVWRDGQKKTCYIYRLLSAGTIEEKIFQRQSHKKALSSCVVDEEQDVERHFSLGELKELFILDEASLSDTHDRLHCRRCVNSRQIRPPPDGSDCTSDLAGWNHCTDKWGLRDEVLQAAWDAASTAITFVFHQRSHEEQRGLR
AF4-AF9 inh: blocks AF4 peptide binding to human AF9 | AlphaScreen, biotin-AF4 peptide binding to FLAG-AF9 | inhibition, % at 10 µM | 0.47% of 350,000 active | AID 651704;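 active = every replicate reaching a set inhibition limit, whatever the replicate mean, cut at about 25% in these data; inconclusive = mean inhibition reaches that limit but some replicates miss it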;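 note: 0% = plate neutral control median and 100% = total signal loss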
Glyco luc inh: N-linked glycosylation inhibition | D54 ERlucT glycosylation luciferase reporter, 24 h; percent of 100 nM tunicamycin response | reporter increase, % at 12.5 µM | 0.23% of 360,000 active | AID 588692;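 active = mean luciferase reporter signal, scaled so untreated is 0 and the glycosylation-blocking control 100, at or above a set limit in every replicate; inconclusive = mean reaches the limit but not every replicate does; inactive = mean below the limit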;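 note: luciferase carries N-glycosylation sites so blocking glycosylation raises the light; 0% = median of neutral control wells and 100% = median of 100 nM tunicamycin wells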
RAD52 DNA ctr: DNA binding artifact in RAD52 counter-screen; shares compounds with RAD52 inh; Salmon sperm DNA/acridine orange FP displacement; AC50, µM; 8% of 1,000 active;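 active = fitted half-maximal concentration for signal loss at or below twice the highest dose tested, in every separate run, actives reach about 64 µM in these data; inconclusive = runs disagree, or flat partial signal loss, or poor fit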
Active calls of the source: *; i = inactive; ? = inconclusive; / = not tested or not shown; ! = a repeat was not active. Only some compounds are listed: those with a hit (about 1.2% of all), similar ones and a draw of the others.

SMILES	FN deposit inh	RAD52 inh	NSD2 HMT inh	RAD54 inh	AF4-AF9 inh	Glyco luc inh	RAD52 DNA ctr
C[C@@H]1CN([C@@H](C)CO)C(=O)c2cc(NC(=O)NC3CCCCC3)ccc2O[C@@H](C)CCCCO[C@@H]1CN(C)C(=O)Cc1ccccc1	/	/	/	-36	/	/	/
COc1ccc2c3c(n(C)c2c1)[C@@H](CO)N(Cc1ccncc1)CC31CCN(C(=O)NC(C)C)CC1	/	-132	/	/	-5	/	/
CCC(=O)c1ccc2c(c1)N(CCCN(C)C)c1ccccc1S2	2	70*	/	28	16	6	i
OC(c1ccccc1)(c1ccccc1)C1CCN(CCCOc2ccc3c(c2)CCCC3)CC1	1	51*	/	/	5	/	i
COC(=O)C[C@@H]1CC[C@H]2[C@@H](COc3ccc(NC(=O)c4ccccc4OC)cc3C(=O)N2C)O1	1	/	/	-9	/	/	/
Cc1ccccc1-c1cnc2c(c1)C(=O)N([C@H](C)CO)C[C@H](C)[C@H](CN(C)C(=O)CC1CC1)O2	1	2	/	5	-11	/	/
O=C(CN1CCOCC1)N1CC(=O)N2[C@H](CO)[C@@H](c3ccc(/C=C/c4ccccc4)cc3)[C@@H]2C1	/	1	/	/	3	/	/
CCC[C@@H](CN1CCC[C@H]1CN1C(N)=NC[C@H]1CC(C)C)N1C[C@@H](Cc2ccccc2)N(CCCC2CCCC2)C1=N	2	58*	/	14	16	-1	i
CC(C)CCNCC(O)CON=C1c2ccccc2-c2ccccc21 (centres undefined)	4	66*	/	/	27*	-3	i
CC1CCN(C2(O)C(=O)Nc3ccc([N+](=O)[O-])cc32)CC1 (centres undefined)	/	/	2	-5	/	2	/
NC1=NC[C@H](Cc2ccc(O)cc2)N1CCC12CC3CC(CC(C3)C1)C2	-3	53*	/	6	23	3	i
CN1/C(=C\C(=O)COC(=O)c2ccc(O)cc2)C(C)(C)c2ccccc21	-8	-40	3	-12	-27	2	/
CN1CCN(C(=O)C[C@@H]2C[C@@H]3c4cc(NC(=O)Nc5ccccc5F)ccc4O[C@@H]3[C@@H](CO)O2)CC1	0	/	/	2	/	/	/
NCCOc1ccccc1OCCN	-4	58*	4	3	1	1	i
CCNC(=O)C[C@@H]1CC[C@H]2[C@@H](COc3ccc(NC(=O)Nc4cccc(F)c4)cc3C(=O)N2C)O1	-7	3	/	-2	1	/	/
OCCN1CCN(C2Cc3cc(Cl)ccc3Sc3ccc(Cl)cc32)CC1 (centres undefined) (tested in a mixture with another compound)	/	/	/	6	/	-1	/
O=C(C[C@@H]1CC[C@@H]2[C@H](COC[C@@H](O)CN2S(=O)(=O)c2ccc(F)cc2)O1)NCC1CC1	-3	-2	/	-20	5	/	/
CCN(CC)CCN1C(=O)/C(=C\c2ccc(Cl)c([N+](=O)[O-])c2)SC1=Nc1ccc(OC)cc1	4	80*	2	7	19	-16	i
COc1ccc(C2SCCN2S(=O)(=O)c2ccc(NC(C)=O)cc2)cc1 (centres undefined)	6	/	-6	-11	/	3	/
COc1ccccc1N(Cc1ccccc1)S(=O)(=O)c1cccc(C(=O)NC2CC(C)(C)NC(C)(C)C2)c1	7	57*	-2	/	8	-4	i
O=C1Nc2cc(C(=O)NCCCN3CCCC3)ccc2S/C1=C\c1ccccc1	16	84*	11	10	16	-8	i
O=C1c2cccc(NCCNCCO)c2C(=O)c2cccc(NCCNCCO)c21	3	63*	/	/	46*	-22	4µM*
CC(C)CN(CCNC(=O)CN1C(=O)COc2ccc(S(=O)(=O)N3CCOCC3)cc21)CC(C)C	-1	-8	-2	-8	-6	2	/
O=C(c1ccccn1)N1C[C@H]2[C@@H](c3ccccc31)[C@@H](CO)N2C(=O)C1CCOCC1	/	-11	/	-8	-10	/	/
Cc1cc(N/N=C/c2ccc(O)cc2)c2cccc(C)c2n1	3	77*	0	118*	?	25	52µM*
SMILES	FN deposit inh	RAD52 inh	NSD2 HMT inh	RAD54 inh	AF4-AF9 inh	Glyco luc inh	RAD52 DNA ctr
COc1ccc2nc(NC3=NC(c4ccccc4)CC(=O)N3)nc(C)c2c1 (centres undefined)	3	72*	-2	/	-1	2	i
CCN1CCN(c2ccc(N=Cc3ccccc3O)cc2)CC1	3	99*	3	/	57*	3	i
Cc1ccc(N2C(=O)C3C(C2=O)N2CCCN2C3c2ccccc2)cc1C (centres undefined)	1	-34	6	/	-1	0	/
Cc1ccc(NC(=O)c2ccc(-n3cccn3)c([N+](=O)[O-])c2)cc1	-3	/	2	2	/	3	/
C/C(=N\NC(=O)Nc1ccccc1)c1ccccc1	2	100*	-4	-6	2	2	i
NC(N)=Nc1nc(-c2ccccc2)c2ccccc2n1	-10	64*	21	51*	14	9	i
C[C@H](CO)N1C[C@H](C)[C@H](CN(C)Cc2ccc(Cl)c(Cl)c2)Oc2ccc(N(C)C)cc2CC1=O	-32	4	/	-1	19	/	/
C[C@H](CO)N1C[C@H](C)[C@@H](CN(C)C)Oc2ccc(NC(=O)CCCCCC(=O)Nc3ccccc3N)cc2C1=O	-7	2	/	-7	2	/	/
C=CC[N@@+]12CC[C@]34c5ccccc5N5/C=C6\C7N(/C=C(\C53)[C@@H](C[C@@H]41)/C(=C/CO)C2)c1ccccc1[C@@]71CC[N@@+]2(CC=C)C/C(=C\CO)[C@@H]6C[C@@H]12 (some centres undefined)	2	69*	/	3	10	3	i
CCN1CCN(CCCNC(=O)C2CCN(c3nnc(-n4c(C)ccc4C)s3)CC2)CC1	-21	73*	/	-2	12	3	i
C=CCOn1c(C)c(C(C)=O)c2c3nonc3ccc21	/	/	0	/	/	-9	/
c1cncc(-c2nc(NCCCN3CCOCC3)c3c4c(sc3n2)CCC4)c1	-7	62*	-17	/	4	-1	i
CN(C)CCOC(=O)c1ccc2[nH]c3c(c2c1)CSCC3	6	99*	13	/	21	-1	i
CCCNC(=O)N1CC2(CN(CC3CC3)C2)c2c(n(C)c3cc(OC)ccc23)[C@@H]1CO	/	4	/	/	12	/	/
c1ccc(-c2cc(NCCN3CCCCC3)c3ccccc3n2)cc1	4	89*	7	106*	8	71*	i
COc1cc2nc(N(CCCN(C)C)C(=O)c3ccc(C(=O)c4ccccc4)cc3)sc2cc1OC	8	72*	7	30	28*	-8	i

Screens from PubChem BioAssay.
